The target in assay [1] is MAP kinase-activated protein kinase 2 (Homo sapiens, UniProt P49137). Briefly: Inhibition of MAPKAPK2 at 30 uM by microfluidic mobility shift assay. Put shortly: (§1)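 Single-concentration screen, singlicate, 30 uM final (diluted from 1 mM DMSO solutions), fluorescently tagged peptide substrate appropriate to each kinase, ATP at apparent Km for each protein. Phosphorylated and unphosphorylated peptides separated electrophoretically; conversion is the phosphorylated peak area over the sum of both peaks. No-inhibitor and no-ATP controls; H89 reference on each plate.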

Assay [2] addresses T1, Aurora kinase A (Homo sapiens) (UniProt O14965).
T1 sequence (whole entry): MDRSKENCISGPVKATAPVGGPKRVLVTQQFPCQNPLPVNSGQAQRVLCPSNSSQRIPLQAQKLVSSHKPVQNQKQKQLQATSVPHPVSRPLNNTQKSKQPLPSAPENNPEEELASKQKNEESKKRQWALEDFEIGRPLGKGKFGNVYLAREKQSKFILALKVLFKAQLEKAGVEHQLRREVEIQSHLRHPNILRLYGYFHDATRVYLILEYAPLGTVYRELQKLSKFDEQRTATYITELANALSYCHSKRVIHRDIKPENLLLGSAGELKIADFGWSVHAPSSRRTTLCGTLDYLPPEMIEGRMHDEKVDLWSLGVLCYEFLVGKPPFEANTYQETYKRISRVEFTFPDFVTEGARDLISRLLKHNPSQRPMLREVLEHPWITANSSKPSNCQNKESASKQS
Nature of the assay: Inhibition of AurA at 30 uM by microfluidic mobility shift assay. The essentials:
as §1

The target in assay [3] is T2, Protein kinase C zeta type (Homo sapiens) (UniProt Q05513).
T2 sequence (whole entry): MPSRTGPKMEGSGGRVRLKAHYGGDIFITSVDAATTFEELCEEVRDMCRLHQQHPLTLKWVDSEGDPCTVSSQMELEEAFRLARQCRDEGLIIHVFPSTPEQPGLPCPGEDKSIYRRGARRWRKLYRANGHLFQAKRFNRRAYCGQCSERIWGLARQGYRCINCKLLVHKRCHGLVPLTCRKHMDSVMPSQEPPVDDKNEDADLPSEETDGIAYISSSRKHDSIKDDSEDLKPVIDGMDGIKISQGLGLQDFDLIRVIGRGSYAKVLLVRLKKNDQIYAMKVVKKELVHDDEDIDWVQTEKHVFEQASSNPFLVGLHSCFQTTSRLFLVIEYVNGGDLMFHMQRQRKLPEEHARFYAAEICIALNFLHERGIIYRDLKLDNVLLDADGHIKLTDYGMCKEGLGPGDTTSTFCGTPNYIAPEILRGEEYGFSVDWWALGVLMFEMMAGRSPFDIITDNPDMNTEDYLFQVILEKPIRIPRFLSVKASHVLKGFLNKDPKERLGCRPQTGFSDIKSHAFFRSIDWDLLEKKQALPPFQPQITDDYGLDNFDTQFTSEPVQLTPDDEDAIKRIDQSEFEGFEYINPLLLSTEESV
Nature of the assay: Inhibition of PKCz at 30 uM by microfluidic mobility shift assay. The essentials:
as §1

Assay [4] concerns the target Ribosomal protein S6 kinase alpha-1 (Homo sapiens) (UniProt Q15418). Nature of the assay: Inhibition of RSK1 at 30 uM by microfluidic mobility shift assay. Put shortly: as §1
Assay [5] concerns the target T3, MAP kinase-activated protein kinase 5 (Homo sapiens) (UniProt Q8IW41).
T3 sequence (whole entry): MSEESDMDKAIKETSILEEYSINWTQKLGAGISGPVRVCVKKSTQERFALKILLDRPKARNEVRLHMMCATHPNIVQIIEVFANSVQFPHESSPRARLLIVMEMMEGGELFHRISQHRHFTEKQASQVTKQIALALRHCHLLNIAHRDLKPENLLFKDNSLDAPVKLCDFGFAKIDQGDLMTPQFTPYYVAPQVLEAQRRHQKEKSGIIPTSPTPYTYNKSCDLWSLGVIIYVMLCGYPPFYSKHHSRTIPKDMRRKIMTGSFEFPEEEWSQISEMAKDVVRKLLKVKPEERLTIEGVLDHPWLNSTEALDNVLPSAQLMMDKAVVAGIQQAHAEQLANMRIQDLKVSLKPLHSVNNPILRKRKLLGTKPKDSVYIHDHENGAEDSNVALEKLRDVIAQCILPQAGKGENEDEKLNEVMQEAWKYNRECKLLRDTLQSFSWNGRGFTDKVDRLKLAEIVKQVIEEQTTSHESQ
Nature of the assay: Inhibition of PRAK1 at 30 uM by microfluidic mobility shift assay. The essentials:
as §1

The target in assay [6] is Mitogen-activated protein kinase 3 (Homo sapiens) (UniProt P27361). Nature of the assay: Inhibition of ERK1 at 30 uM by microfluidic mobility shift assay. Put shortly: as §1
Assay [7] has as its target T4, Serine/threonine-protein kinase Chk1 (Homo sapiens) (UniProt O14757).
T4 sequence (whole entry): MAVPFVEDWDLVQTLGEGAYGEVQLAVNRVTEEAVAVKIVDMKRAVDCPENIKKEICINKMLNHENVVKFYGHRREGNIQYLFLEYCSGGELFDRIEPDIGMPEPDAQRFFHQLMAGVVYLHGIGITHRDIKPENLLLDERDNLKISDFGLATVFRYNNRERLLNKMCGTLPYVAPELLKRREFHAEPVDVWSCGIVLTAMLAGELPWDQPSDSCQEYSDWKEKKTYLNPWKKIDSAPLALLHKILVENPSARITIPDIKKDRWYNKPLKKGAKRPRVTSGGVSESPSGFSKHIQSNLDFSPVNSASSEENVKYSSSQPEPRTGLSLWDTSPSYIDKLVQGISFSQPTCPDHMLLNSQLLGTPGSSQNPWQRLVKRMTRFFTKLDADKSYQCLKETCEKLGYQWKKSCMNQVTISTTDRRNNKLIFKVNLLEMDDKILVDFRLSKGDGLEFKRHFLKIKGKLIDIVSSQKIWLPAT
Briefly: Inhibition of CHK1 at 30 uM by microfluidic mobility shift assay. The essentials: as §1

The target of assay [8] is Tyrosine-protein kinase Fyn (Homo sapiens, UniProt P06241). Briefly: Inhibition of FYN at 30 uM by microfluidic mobility shift assay. Put shortly:
as §1

Assay [9] has as its target Tyrosine-protein kinase Lyn (Homo sapiens, UniProt P07948). Nature of the assay: Inhibition of LYN at 30 uM by microfluidic mobility shift assay. The essentials:
as §1

Assay [10] concerns the target Serine/threonine-protein kinase Chk2 (Homo sapiens, UniProt O96017). Briefly: Inhibition of CHK2 at 30 uM by microfluidic mobility shift assay. The essentials: as §1
The target in assay [11] is Tyrosine-protein kinase Lck (Homo sapiens, UniProt P06239). Nature of the assay: Inhibition of LCK at 30 uM by microfluidic mobility shift assay. The essentials:
as §1

The target of assay [12] is Glycogen synthase kinase-3 beta (Homo sapiens) (UniProt P49841). Nature of the assay: Inhibition of GSK3B at 30 uM by microfluidic mobility shift assay. Put shortly:
as §1

In assay [13] the target is Mitogen-activated protein kinase 1 (Homo sapiens) (UniProt P28482). Briefly: Inhibition of ERK2 at 30 uM by microfluidic mobility shift assay. Put shortly:
as §1

Assay [14] has as its target RAC-beta serine/threonine-protein kinase (Homo sapiens) (UniProt P31751). Nature of the assay: Inhibition of AKT2 at 30 uM by microfluidic mobility shift assay. The essentials:
as §1

Assay [15] deals with Insulin receptor (Homo sapiens) (UniProt P06213). Nature of the assay: Inhibition of INSR at 30 uM by microfluidic mobility shift assay. The essentials: as §1
Assay [16] addresses RAC-alpha serine/threonine-protein kinase (Homo sapiens) (UniProt P31749). Nature of the assay: Inhibition of AKT1 at 30 uM by microfluidic mobility shift assay. The essentials:
as §1

Chain of Mitogen-activated protein kinase 1 (Homo sapiens) (P28482 whole entry): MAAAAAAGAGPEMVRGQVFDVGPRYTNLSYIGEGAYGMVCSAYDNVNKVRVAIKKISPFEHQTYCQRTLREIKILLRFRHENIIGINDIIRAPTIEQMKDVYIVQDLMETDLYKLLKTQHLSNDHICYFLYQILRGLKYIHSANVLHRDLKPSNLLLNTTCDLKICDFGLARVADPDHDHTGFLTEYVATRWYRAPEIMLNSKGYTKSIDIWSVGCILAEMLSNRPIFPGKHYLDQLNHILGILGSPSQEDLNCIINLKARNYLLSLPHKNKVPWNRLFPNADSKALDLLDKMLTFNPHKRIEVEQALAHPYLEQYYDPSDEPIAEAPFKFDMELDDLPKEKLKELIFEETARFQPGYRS
Chain of MAP kinase-activated protein kinase 2 (P49137 whole entry, looked up): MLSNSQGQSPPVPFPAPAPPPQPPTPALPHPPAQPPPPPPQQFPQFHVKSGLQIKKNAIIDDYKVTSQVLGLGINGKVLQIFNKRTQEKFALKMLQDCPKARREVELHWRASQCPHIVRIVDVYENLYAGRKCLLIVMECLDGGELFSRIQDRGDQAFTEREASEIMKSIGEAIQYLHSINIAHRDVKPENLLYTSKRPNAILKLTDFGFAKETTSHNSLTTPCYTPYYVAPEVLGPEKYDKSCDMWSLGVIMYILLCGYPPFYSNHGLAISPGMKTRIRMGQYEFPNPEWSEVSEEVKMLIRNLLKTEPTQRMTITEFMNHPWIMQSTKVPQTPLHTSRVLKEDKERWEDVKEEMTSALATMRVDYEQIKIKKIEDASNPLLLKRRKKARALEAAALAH
Chain of RAC-beta serine/threonine-protein kinase (Homo sapiens) (P31751 whole entry): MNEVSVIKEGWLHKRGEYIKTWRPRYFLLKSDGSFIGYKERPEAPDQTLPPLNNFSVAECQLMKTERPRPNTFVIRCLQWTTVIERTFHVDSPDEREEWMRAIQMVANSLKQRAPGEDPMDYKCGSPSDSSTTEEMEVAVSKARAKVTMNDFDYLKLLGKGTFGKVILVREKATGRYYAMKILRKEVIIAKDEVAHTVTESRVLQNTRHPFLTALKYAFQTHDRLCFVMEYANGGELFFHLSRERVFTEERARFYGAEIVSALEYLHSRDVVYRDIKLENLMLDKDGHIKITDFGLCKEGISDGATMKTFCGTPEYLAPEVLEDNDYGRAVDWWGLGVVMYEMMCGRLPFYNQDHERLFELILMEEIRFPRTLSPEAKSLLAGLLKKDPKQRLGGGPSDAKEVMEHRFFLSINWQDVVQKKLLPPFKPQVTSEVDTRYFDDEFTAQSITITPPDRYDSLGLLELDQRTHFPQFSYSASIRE
Chain of Tyrosine-protein kinase Fyn (P06241 2-537 limits assumed): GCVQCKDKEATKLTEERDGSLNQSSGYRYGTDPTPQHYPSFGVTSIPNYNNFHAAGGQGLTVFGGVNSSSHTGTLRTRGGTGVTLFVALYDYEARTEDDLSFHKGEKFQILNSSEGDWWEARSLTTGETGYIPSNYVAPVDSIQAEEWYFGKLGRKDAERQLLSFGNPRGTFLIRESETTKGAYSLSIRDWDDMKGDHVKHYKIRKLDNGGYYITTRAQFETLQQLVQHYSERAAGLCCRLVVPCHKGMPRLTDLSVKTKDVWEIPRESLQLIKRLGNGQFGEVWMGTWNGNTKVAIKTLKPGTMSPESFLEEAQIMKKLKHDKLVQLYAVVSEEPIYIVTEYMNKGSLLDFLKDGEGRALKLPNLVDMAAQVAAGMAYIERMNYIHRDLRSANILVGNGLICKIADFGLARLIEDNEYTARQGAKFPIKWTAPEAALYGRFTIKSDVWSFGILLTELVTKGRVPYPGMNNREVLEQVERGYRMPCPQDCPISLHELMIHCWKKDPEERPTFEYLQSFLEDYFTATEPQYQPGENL
Chain of Serine/threonine-protein kinase Chk2 (O96017 whole entry): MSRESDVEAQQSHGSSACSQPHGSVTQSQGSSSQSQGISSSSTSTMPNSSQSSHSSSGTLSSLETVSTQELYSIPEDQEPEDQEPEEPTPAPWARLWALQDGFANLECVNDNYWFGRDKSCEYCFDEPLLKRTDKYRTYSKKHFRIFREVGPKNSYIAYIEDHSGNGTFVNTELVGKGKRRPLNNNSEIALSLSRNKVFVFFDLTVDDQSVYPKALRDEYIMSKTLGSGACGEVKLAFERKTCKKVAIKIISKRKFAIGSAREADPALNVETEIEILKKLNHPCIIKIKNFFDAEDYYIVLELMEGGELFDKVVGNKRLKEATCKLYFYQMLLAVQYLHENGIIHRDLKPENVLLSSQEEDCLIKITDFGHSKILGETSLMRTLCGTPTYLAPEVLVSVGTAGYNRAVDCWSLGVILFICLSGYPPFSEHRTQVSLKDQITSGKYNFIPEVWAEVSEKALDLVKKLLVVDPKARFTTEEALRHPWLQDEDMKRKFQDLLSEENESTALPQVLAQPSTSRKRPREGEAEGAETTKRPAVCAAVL
Chain of Mitogen-activated protein kinase 3 (Homo sapiens) (P27361 whole entry): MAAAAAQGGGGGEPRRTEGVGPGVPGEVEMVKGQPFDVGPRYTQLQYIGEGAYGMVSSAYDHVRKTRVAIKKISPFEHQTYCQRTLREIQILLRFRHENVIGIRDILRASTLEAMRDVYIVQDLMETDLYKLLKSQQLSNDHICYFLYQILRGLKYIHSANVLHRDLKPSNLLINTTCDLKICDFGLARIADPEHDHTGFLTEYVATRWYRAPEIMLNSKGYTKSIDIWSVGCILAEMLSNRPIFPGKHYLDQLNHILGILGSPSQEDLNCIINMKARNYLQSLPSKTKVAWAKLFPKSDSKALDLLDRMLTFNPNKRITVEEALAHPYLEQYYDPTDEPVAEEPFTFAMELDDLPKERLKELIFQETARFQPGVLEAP
Chain of Tyrosine-protein kinase Lck (P06239 2-509 limits assumed): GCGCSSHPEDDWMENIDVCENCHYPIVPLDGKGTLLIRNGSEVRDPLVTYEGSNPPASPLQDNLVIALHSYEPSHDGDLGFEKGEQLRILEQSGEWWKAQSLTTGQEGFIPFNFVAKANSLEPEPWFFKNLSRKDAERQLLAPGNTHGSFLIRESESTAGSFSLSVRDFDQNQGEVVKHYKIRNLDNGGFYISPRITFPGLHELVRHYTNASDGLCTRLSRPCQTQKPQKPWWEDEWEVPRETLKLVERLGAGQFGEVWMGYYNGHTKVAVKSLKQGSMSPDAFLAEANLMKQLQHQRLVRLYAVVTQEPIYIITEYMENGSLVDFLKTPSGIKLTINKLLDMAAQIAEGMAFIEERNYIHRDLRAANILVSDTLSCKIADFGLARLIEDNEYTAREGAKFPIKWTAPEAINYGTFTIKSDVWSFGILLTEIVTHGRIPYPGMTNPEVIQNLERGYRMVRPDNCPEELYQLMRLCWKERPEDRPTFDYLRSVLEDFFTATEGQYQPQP
Chain of Tyrosine-protein kinase Lyn (P07948 2-512 limits assumed): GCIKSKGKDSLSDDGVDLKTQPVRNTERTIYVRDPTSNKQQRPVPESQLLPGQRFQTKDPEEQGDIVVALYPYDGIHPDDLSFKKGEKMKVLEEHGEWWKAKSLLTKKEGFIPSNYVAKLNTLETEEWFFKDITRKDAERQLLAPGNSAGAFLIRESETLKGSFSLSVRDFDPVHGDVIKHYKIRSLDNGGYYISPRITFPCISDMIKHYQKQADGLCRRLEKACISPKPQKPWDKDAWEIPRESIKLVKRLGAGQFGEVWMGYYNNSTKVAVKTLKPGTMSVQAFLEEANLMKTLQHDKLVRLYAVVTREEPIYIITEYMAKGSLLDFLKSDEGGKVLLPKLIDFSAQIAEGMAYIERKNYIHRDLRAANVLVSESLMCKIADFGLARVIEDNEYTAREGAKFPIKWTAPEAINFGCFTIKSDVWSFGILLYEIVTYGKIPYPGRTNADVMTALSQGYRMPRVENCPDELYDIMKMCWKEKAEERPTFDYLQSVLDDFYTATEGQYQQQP
Chain of Ribosomal protein S6 kinase alpha-1 (Homo sapiens) (Q15418 whole entry): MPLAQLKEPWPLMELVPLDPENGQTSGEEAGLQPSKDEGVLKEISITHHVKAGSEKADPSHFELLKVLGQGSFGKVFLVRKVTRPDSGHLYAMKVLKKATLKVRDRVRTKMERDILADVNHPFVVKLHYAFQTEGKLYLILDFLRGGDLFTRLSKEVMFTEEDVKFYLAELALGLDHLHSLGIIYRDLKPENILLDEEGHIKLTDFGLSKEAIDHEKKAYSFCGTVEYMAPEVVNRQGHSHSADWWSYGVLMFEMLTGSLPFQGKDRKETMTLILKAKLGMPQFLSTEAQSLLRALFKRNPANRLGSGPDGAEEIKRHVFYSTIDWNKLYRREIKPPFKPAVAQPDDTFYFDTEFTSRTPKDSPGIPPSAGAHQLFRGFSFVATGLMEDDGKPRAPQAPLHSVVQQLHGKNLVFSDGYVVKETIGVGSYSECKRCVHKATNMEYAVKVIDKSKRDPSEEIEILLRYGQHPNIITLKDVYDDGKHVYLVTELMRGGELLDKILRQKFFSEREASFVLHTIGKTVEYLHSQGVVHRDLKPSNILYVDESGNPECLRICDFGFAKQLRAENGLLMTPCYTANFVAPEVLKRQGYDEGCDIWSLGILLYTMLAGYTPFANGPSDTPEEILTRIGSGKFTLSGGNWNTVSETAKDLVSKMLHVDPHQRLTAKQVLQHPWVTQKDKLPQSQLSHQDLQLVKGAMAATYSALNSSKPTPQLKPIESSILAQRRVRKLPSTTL
Chain of Glycogen synthase kinase-3 beta (Homo sapiens) (P49841 whole entry, looked up): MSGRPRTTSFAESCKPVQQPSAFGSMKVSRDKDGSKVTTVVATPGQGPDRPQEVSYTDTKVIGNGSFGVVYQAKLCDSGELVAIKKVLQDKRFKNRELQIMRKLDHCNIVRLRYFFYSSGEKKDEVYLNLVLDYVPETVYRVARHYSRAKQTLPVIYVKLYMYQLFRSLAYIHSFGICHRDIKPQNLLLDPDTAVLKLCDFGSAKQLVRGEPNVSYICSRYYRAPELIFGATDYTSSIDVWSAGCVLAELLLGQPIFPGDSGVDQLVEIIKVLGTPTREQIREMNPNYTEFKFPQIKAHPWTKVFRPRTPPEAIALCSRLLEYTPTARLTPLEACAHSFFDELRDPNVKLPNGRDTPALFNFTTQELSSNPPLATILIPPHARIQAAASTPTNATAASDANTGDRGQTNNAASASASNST

With `COc1ccc(-c2cc3nn(-c4ccccc4)c(N)c3c(=O)[nH]2)cc1`, the inhibition in [1] stood at 7%; in [2], 10%; in assay [3] it was 0%; in assay [4], 4%; in assay [5], 12%; in [6], 8%. Also, the inhibition was 5% in assay [7]; 88% in assay [8]; 90% in assay [9]; -3% in [10]; 75% in [11]; 14% in [12]. Further, the inhibition came to 3% in assay [13], 0% in [14], 0% in [15] and 16% in [16].

Regarding `COCCNc1nc(-c2ccccc2)cc2c1c(N)nn2C`, the inhibition in [1] was 2%; in [2] it was 10%; in [3], 20%; in assay [4], -3%; in [5], 1%; in [6], 3%. Besides, the inhibition in assay [7] is 7%; in assay [8], 0%; in [9], 4%; in assay [10] it was 8%; in assay [11], 9%; in assay [12] it was 3%. In addition, the inhibition in assay [13] was 0%; in [14] it was -1%; in assay [15], 1%; in assay [16], 8%.

Turning to `Nc1n[nH]c2c3c([nH]c(=O)c12)CCCC3`, the inhibition in assay [1] was 5%; in assay [2], 12%; in [3], -5%; in [4], -9%; in assay [5], 0%; in [6], 5%. For the same compound, the inhibition was determined as 17% in assay [7]; 11% in [8]; 12% in assay [9]; 7% in assay [10]; 7% in [11]; 23% in assay [12]. For the same compound, the inhibition in [13] was 6%; in [14], -1%; in assay [15], -3%; in assay [16], -3%.

`Cc1cc2c(c(NS(C)(=O)=O)nn2C)c(=O)[nH]1`: the inhibition in assay [1] is 1%; in assay [2] it was -8%; in assay [3] it was 27%; in [4] it was -6%; in assay [5], 0%; in [6], 0%. Moreover, the inhibition in [7] was 7%; in [8] it was 11%; in [9], 1%; in assay [10], -1%; in assay [11], 4%; in assay [12], 13%. Further, the inhibition is 3% in assay [13], 16% in assay [14], -6% in assay [15] and 1% in [16].

Take `COc1cccc(-c2cc3[nH]nc(N)c3c(=O)[nH]2)c1`: the inhibition in assay [1] was 56%; in assay [2] it was 49%; in [3] it was -1%; in assay [4], 20%; in assay [5] it was 10%; in assay [6] it was 20%. Moreover, the inhibition in assay [7] stood at 13%; in [8], 42%; in assay [9], 49%; in [10] it was 52%; in [11] it was 48%; in assay [12], 58%. Further, the inhibition came out at 15% in assay [13], 2% in [14], 20% in assay [15] and 4% in [16].

Values taken from ChEMBL document CHEMBL1811853, “Design and evaluation of 3-aminopyrazolopyridinone kinase inhibitors inspired by the natural product indirubin” (Bioorg Med Chem, 2011).
